Compounds with a hit are over-represented: about 1.7% of the library has one in this group of screens.
TPT1 inh = blocks Candida albicans tRNA 2'-phosphotransferase; recombinant caTPT1, FP RNA substrate dephosphorylation; 300,000 tested, 0.81% active; inhibition, % at 5 µM; AID 1962;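 active means inhibition above the mean of all tested compounds plus 3 SD, set per screening campaign, cut at about 24% in these data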
HNF4A DNA FP = change in binding of human HNF4 alpha to DNA. P41235. HNF4a-FITC DNA binding, fluorescence polarization, 1 h. activity change, % at 10 µM. 360,000 tested, 0.3% active. AID 1224865; in the data active means activity change above about 30%, passing the limit was not always enough
IDE cell inh = inhibits human insulin-degrading enzyme in HEK cells. inhibition, % at 5.59 µM. AID 434962. FAbetaB cleavage, fluorescence polarization. P14735. 320,000 tested, 0.41% active;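 active means percent inhibition above the average of all tested compounds plus 3 SD, set per screening campaign, cut at about 16% in these data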;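 further: IDE supplied by intact live HEK cells; FP after avidin binding of uncleaved biotin substrate so inhibition keeps polarization high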
IDE act = IDE (human) activation, cell-based | P14735 | HEK cells, FAbeta-B cleavage, fluorescence polarization; 0% vehicle, 100% cell-free pure enzyme wells | activation, % at 5.96 µM | 340,000 tested, 0.073% active | AID 493087;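 active means activation above the mean of all tested compounds plus 3 SD, set per screening campaign, cut at about 17% in these data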
CSN deneddyl inh = blocks human CSN-mediated cullin deneddylation | Q92905 | Purified CSN, SCF-Nedd8-OG deneddylation, fluorescence polarization | inhibition, % at 12.5 µM | 360,000 tested, 0.38% active | AID 651999;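 active means pattern-corrected inhibition above about 35%, with an unprinted fluorescence ratio check between 0.5 and 1.5, limit read from the data, passing the limit was not always enough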
Target sequence (Q92905 whole entry, looked up, one chain of several): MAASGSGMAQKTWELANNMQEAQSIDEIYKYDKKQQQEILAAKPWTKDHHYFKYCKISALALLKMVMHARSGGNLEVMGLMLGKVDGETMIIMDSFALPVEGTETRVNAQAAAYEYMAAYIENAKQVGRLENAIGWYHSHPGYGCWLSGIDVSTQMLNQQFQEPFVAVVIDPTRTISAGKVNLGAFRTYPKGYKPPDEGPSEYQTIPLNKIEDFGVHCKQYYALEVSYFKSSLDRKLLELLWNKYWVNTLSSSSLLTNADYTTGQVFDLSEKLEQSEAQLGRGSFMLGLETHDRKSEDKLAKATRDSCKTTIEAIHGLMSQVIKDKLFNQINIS
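Material: human Csn5 produced in HEK293T cells; Input: enzyme 0.24 nM; Reagent: SCFSkp2-Nedd8OG substrate at 10 nM final; Dosing: 12.5 µM compound; Incubation: 90 min reaction at room temperature; Detection: fluorescence polarization of the substrate; Evaluation: % inhibition of substrate cleavage by Csn5; Control set: substrate-only high control, full reaction low control.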
TbMetRS inhib = blocks T. brucei methionyl-tRNA synthetase activity | AID 624268 | purified T. brucei MetRS, ATP depletion, Kinase-Glo luminescence | inhibition, % at 11.9 µM | 360,000 tested, 0.4% active;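 active means inhibition above a per-plate cutoff of the control wells' mean inhibition plus 3 SD, cut at about 5.5% in these data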
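Test system: purified T. brucei MetRS enzyme. Also added: ATP, methionine and E. coli bulk tRNA substrates. Compound: 11.9 µM single point. Schedule: 15 min enzyme-compound preincubation, 2 h reaction, 10 min detection, 25 °C. Signal: luciferase luminescence of residual ATP, Kinase-Glo. Evaluation: percent inhibition versus plate control medians. Controls: DMSO wells, low control.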
Each line names hits and unclear results; the compound was inactive in the other large screens.

O=C(COc1ccc2c(-c3ccccc3)cc(=O)oc2c1)Nc1ccc(CCO)cc1	CSN deneddyl inh 66
O=C(C1=C(O)C(=O)N(CCN2CCOCC2)C1c1cccc(O)c1)c1cc2ccccc2o1 (stereo not given)	none (no result: TPT1 inh, IDE cell inh)
Fc1cccc(CSc2nc3ncccc3[nH]2)c1	none
COC(=O)[C@]12CCCCC=C1N(Cc1ccco1)C(=O)[C@H](CC(=O)NCCCN1CCCC1=O)C2	none (no result: TPT1 inh, IDE cell inh, IDE act)
C/C(Cc1ccccc1)=N\NC(=O)CNC(=O)c1ccccc1Br	none
CCc1nc2c(OCc3ccc(Cl)cc3)cccn2c1N(C)C(=O)c1ccco1	none (no result: TPT1 inh, IDE cell inh, IDE act)
COc1ccccc1Cc1c(-c2ccccc2)nc2c(C)cc(Br)cn12	CSN deneddyl inh 97 (no result: TPT1 inh, IDE cell inh, IDE act)
COc1ccc(Cc2nc3ccc(C(=O)N(C)C(C)c4ccon4)cc3o2)cc1 (stereo not given)	none
CCOC(=O)CCC(NC(=O)CCCCCCCC(=O)NC(CCC(=O)OCC)C(=O)OCC)C(=O)OCC (stereo not given)	none
COc1ccc(S(=O)(=O)N2CCOCC2)cc1NC(=O)CCCOc1ccc(C(C)=O)cc1	none (no result: TPT1 inh, IDE cell inh, IDE act)
Cc1ccc(C2=NN(S(=O)(=O)c3ccccc3)C(c3ccco3)C2)cc1 (stereo not given)	none (no result: TPT1 inh)
CCN(c1ccccc1)S(=O)(=O)c1ccc(N2CCN(c3ccc(OC)cc3)CC2)nc1	IDE act 26 (no result: TPT1 inh)
N#Cc1c(N)n(Cc2ccccc2)c(=O)c2cc([N+](=O)[O-])ccc12	none
O=C(O)c1cccc(-n2cccc2/C=C2/NC(=O)N(c3cccc(Cl)c3)C2=O)c1	CSN deneddyl inh 35
CCc1ccc(S(=O)(=O)NCC2(N3CCOCC3)CCCCC2)cc1	none (no result: TPT1 inh)
Nc1ccc2cc3[nH]c4cc(N)ccc4c3nc2c1	IDE act 53 (no result: TPT1 inh, IDE cell inh)
O=C(NCC1CCCO1)c1cccc(S(=O)(=O)N(Cc2ccccc2)c2ccccc2)c1 (stereo not given)	none
O=c1c2ccccc2sn1-c1cc(S(=O)(=O)N2CCOCC2)ccc1N1CCCC1	IDE cell inh 51
COc1ccc(N2CC(C(=O)Nc3c4c(nn3-c3ccccc3)CS(=O)(=O)C4)CC2=O)cc1 (stereo not given)	none
COc1ccc2c(COC(=O)c3n[nH]c4ccccc34)cc(=O)oc2c1	CSN deneddyl inh 38
CCOC(=O)c1ccc(-n2cnc(-c3ccc([N+](=O)[O-])cc3)c2)cc1	none (no result: TPT1 inh, IDE cell inh, IDE act)
Cc1ccc(NC(=O)CN2C(=O)S/C(=C/c3ccc(-c4cccc(C(=O)O)c4)o3)C2=O)cc1	none (no result: TPT1 inh, IDE cell inh)
COc1cc(C2Nc3cccc4cccc(c34)N2)ccc1O	IDE act 19
COc1ccc2noc3c2c1C(=O)c1ccccc1-3	IDE act 38
Cc1cc(=O)oc2cc(OCC(=O)N/N=C/c3ccccc3O)ccc12	CSN deneddyl inh 106
CCC(=O)Nc1nc(C)c(Oc2ccccc2)c(=O)[nH]1	CSN deneddyl inh 105
Cc1noc(C)c1NC(=O)N(C)C[C@@H]1Oc2ccc(NC(=O)C3CCCCC3)cc2C(=O)N([C@@H](C)CO)C[C@H]1C	none (no result: TPT1 inh)
COc1ccc(S(=O)(=O)NCc2cccnc2)cc1OC	HNF4A DNA FP 46
Nc1cc(N)nc(SCCOc2ccccc2)n1	IDE act 23
Clc1ccc(OCCOCCNCc2ccccc2)cc1Cl	none
CCc1ccccc1NC(=O)CN1CCN(CC(=O)Nc2ccc3c(c2)OC2(CCCCC2)O3)CC1	CSN deneddyl inh 46 (no result: TPT1 inh, IDE cell inh)
C[n+]1c2cc(N)ccc2cc2ccc(N)cc21	IDE act 39 (no result: TPT1 inh, IDE cell inh)
COC(=O)C1CCN(C(=O)CN2C(=O)NC(CC(C)C)C2=O)CC1 (stereo not given)	none (no result: TPT1 inh)
COc1ccc(NC(=O)N(C)[C@H]2C[C@H]3c4[nH]c5ccccc5c4CCN3C(=O)[C@H]2CO)cc1	none (no result: TPT1 inh, IDE cell inh, IDE act)
O=[N+]([O-])c1ccc(-c2cn(-c3ccc(Cl)cc3)cn2)cc1	HNF4A DNA FP 40 (no result: TPT1 inh, IDE cell inh, IDE act)
Cc1cc(NC(=O)c2cc(-c3ccccn3)nc3ccc(Br)cc23)no1	CSN deneddyl inh 44
Cc1cc(=O)oc2cc(OCC(=O)c3ccccc3)ccc12	none
O=C(NCc1n[nH]c(=S)n1-c1ccccc1)c1ccc(S(=O)(=O)N2CCOCC2)cc1	none
Cc1ccc(-c2csc(NC(=O)CCNC(=O)c3ccco3)n2)cc1	HNF4A DNA FP 40
COC(=O)c1ccccc1NC(=O)CSc1nnc(C(CO)NC(=O)c2ccccc2Cl)n1C (stereo not given)	HNF4A DNA FP 37
Cc1onc(-c2ccccc2Cl)c1C(=O)NCc1ccco1	CSN deneddyl inh 49
COc1ccc(N=Cc2[nH]c3ccccc3c2O)cc1	none
C#CCOCCOCCOCCNc1nc(N2CCN(C(=O)CCCCCCCCCCNC(=O)[C@H](CCCCN)n3cc(C)nn3)CC2)nc(N2CCN(C(=O)CCCCCCCCCCNC(=O)[C@@H]([C@H](C)CC)n3cc(CCCCCN)nn3)CC2)n1	IDE act 39, CSN deneddyl inh 111
C[C@@H]1CN([C@H](C)CO)C(=O)CCCn2nncc2CO[C@H]1CN(C)C(=O)C1CCCCC1	none (no result: TPT1 inh, IDE cell inh, IDE act)
CCN(CC)c1ccc2cc(C(=O)c3cccs3)c(=O)oc2c1	HNF4A DNA FP 84 (no result: TPT1 inh, IDE cell inh, IDE act)
C[n+]1c(-c2ccccc2)cc2c(=Cc3ccccc3)c3ccccc3n21	none (no result: TPT1 inh, IDE cell inh)
CCOc1ccc(/C=C2/SC(=S)N(C(C(=O)O)c3ccccc3)C2=O)cc1OCC (stereo not given)	none (no result: TPT1 inh, IDE cell inh)
O=S(=O)(Nc1cc(S(=O)(=O)N2CCOCC2)ccc1NCC1CCCO1)c1ccc(F)cc1 (stereo not given)	none (no result: TPT1 inh)
O=C1c2ccccc2C(=O)c2c(Nc3ccc(CCO)cc3)ccc(O)c21	none
COc1cc(/C=N/NC(=O)c2ccncc2)ccc1OCC(=O)Nc1ccccc1	none
NNC(=O)COc1ccc(F)cc1	HNF4A DNA FP 32
O=C(C/C=N\OCc1ccc(Cl)cc1Cl)Nc1ccccc1	none
CCn1c(SCC(=O)c2ccccc2)nnc1-c1cccnc1	HNF4A DNA FP 36
CCOc1ccc2nc(NC(=O)c3ccoc3C)sc2c1	none
C#CCOCCOCCOCCNc1nc(N2CCN(C(=O)CCCCCCCCCCNC(=O)[C@H]([C@@H](C)CC)n3cc(CCCCCN)nn3)CC2)nc(N2CCN(C(=O)CCCCCCCCCCNC(=O)[C@@H]([C@H](C)O)n3cc(C)nn3)CC2)n1	IDE act 39
COc1ccc(Oc2c(OC)cc(NCc3ccc(CN)cc3)c3ncccc23)cc1	CSN deneddyl inh 42 (no result: TPT1 inh, IDE cell inh, IDE act)
Cc1ccc(-c2nc(NC(=O)CSc3nnc4scc(-c5ccccc5)n34)ns2)cc1	CSN deneddyl inh 37
CC1=C(C#N)C(=O)NC(=O)/C1=C/c1ccc(-c2ccc(S(N)(=O)=O)cc2)o1	none
CCc1ccccc1Nc1nc2ccccc2[nH]1	none (no result: IDE act)
O=C(N/N=C/C=C/c1ccccc1)c1cc2c(ccc3ccccc32)o1	CSN deneddyl inh 42
CC(=O)Nc1ccc(NC(=O)c2ccccc2S(=O)(=O)c2ccc([N+](=O)[O-])cc2)cc1	none
COc1ccccc1Cc1c(-c2ccc(C#N)cc2)nc2c(Cl)cc(C(F)(F)F)cn12	CSN deneddyl inh 46 (no result: TPT1 inh, IDE cell inh, IDE act)
CC(C)(C)NCC(=O)N/N=C/c1ccc(OCc2ccccc2)cc1	IDE cell inh 16
COc1ccccc1Cc1c(-c2ccco2)nc2ccc(Cl)cn12	CSN deneddyl inh 36 (no result: TPT1 inh, IDE cell inh, IDE act)
